A short description of the data set: Toxicity liver stage against HepG2, at 10uM. In kind it is cell-based. Also noted: test concentration 10 uM, cell line HepG2-A16-CD81EGFP. Conditions: human, HepG2-A16-CD81EGFP cells; read-out: INHIBITION
A digest of the protocol: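 Uninfected HepG2-A16-CD81EGFP cells, 3 × 10^3 per well, 1536-well, plated on prespotted compound at 10 μM final, parasite-free screening media added to match infected plates; puromycin 10 μM positive, DMSO 0.5% negative; run in parallel with 48 h PbLuc assay at 37 °C, 5% CO2; viability by CellTiter-Glo luminescence, normalized to controls.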
Regarding `O=C(c1cc(COc2ccc3c(c2)OCO3)[nH]n1)N1CCCCO1`, the cytotoxicity at 10 µM was -2.47%.

Regarding `CC1(C(=O)NC2CCCC2)CCCN(c2ncccn2)C1` (stereo unspecified), the cytotoxicity at 10 µM is -27.3%.

Take `Cc1ccc(C(=O)N2CCCC3(CCCC(=O)N3C)C2)cc1F` (stereo unspecified): the cytotoxicity at 10 µM was found to be 4.12%.

As for `CC(=O)N1CCc2cc(Cl)cc(Cl)c2C1`, the cytotoxicity at 10 µM was determined as 11.2%.

For the compound `CCc1cnc(N)nc1N(C)CCc1cnn(C)c1`, the cytotoxicity at 10 µM stood at 55.9%.

Consider `COCCC(=O)N1CCN(CC2CC2)c2ncccc2C1`, for which the cytotoxicity at 10 µM is -96.7%.

Turning to `O=C(NCCSC1CCCC1)c1ccc(F)cc1F`, the cytotoxicity at 10 µM is -3.16%.

With `CC(C(=O)NCCCN1CCCCCC1=O)n1cncn1` (stereo unspecified), the cytotoxicity at 10 µM is -20.9%.

On to `COCCNc1nc(N2CCCC2)nc2nccnc12`, for which the cytotoxicity at 10 µM was determined as 0.649%.

In the case of `CC(C)(C)OC(=O)N1CCC[C@H](NCC2=CCCOC2)C1`, the cytotoxicity at 10 µM is -6.93%.

`CN(Cc1ccccc1CNC(=O)C1CNC(=O)N1)C1CCCCC1` (stereo unspecified): the cytotoxicity at 10 µM was found to be 5.09%.

`O=C(Cc1ccc2c(c1)OCCO2)NC1CCCCC1`: the cytotoxicity at 10 µM was -12.3%.

For the compound `CC(O)CN1CCC(CNCc2cccc(OC(F)(F)F)c2)CC1` (stereo unspecified), the cytotoxicity at 10 µM is -7.95%.

With `Cc1ccc(NC2CCN(C(=O)COCC(F)(F)F)CC2)nn1`, the cytotoxicity at 10 µM was 6.38%.

Take `CCN1CCN(CC(C)(O)c2cccc(C(F)(F)F)c2)CC1` (stereo unspecified): the cytotoxicity at 10 µM is -11.4%.

Turning to `CCN(C)Cc1cccc(CNC(=O)CSCc2ccccn2)c1`, the cytotoxicity at 10 µM is 1.61%.

With `CNC(=O)NC(=O)CN1CCCN(CC(F)(F)F)CC1`, the cytotoxicity at 10 µM was -2.37%.

Consider `OCC1(O)CCCN(Cc2noc(-c3ccccc3)n2)CC1` (stereo unspecified), for which the cytotoxicity at 10 µM was -2.72%.

On to `CC1CCN(CCNC(=O)c2ccn(-c3ccccc3)n2)CC1`, for which the cytotoxicity at 10 µM is -5.99%.

Consider `Cc1ccc(-c2cc(C(=O)NCCN3CCCS3(=O)=O)[nH]n2)o1`, for which the cytotoxicity at 10 µM is -7.98%.

`CC(C)CN1C[C@@H]2CN(C(=O)[C@H]3CCCO3)C[C@@H]2C1=O`: the cytotoxicity at 10 µM was found to be 6.03%.

As to `CN(C)c1cc(C(=O)NCCc2n[nH]c(=O)[nH]2)ccn1`, the cytotoxicity at 10 µM is -1.89%.

Consider `CC(C)CN1CC(C(=O)NCc2ccnc(-n3cccn3)c2)CC1=O` (stereo unspecified), for which the cytotoxicity at 10 µM was -5.48%.

Consider `Fc1ccc(CN2CCO[C@H]3[C@H](OCCN4CCCC4)CC[C@@H]32)cc1`, for which the cytotoxicity at 10 µM came out at 2.17%.

Take `CC(=O)c1ccc(-n2ccc3nc(N4CCCC4)ncc3c2=O)cc1`: the cytotoxicity at 10 µM came to 1.45%.

With `CN1CCc2c(C#N)c(NCc3ccccc3)n3cnnc3c2C1`, the cytotoxicity at 10 µM is 3.93%.

With `Cc1ccc(-c2nc(CNc3ccc(C(N)=O)c(C)c3)cs2)o1`, the cytotoxicity at 10 µM came to 23.9%.

Regarding `CC(=O)NC1CC(C)(C)Cc2c1cnn2-c1cccc(F)c1` (stereo unspecified), the cytotoxicity at 10 µM is -144%.

As for `NC(=O)[C@H]1CCCN(c2nccc(-c3ccncc3)n2)C1`, the cytotoxicity at 10 µM was -5.03%.

As for `COc1cc(C2CC(=O)Oc3cc(C)[nH]c(=O)c32)ccc1OCC(=O)O` (stereo unspecified), the cytotoxicity at 10 µM is -4.23%.

As to `c1cnc(N2CCN(CCn3ccnc3-c3ccncc3)CC2)nc1`, the cytotoxicity at 10 µM is -3.25%.

For `CN(Cc1nnc2n1CCC2)C(=O)c1ccc(=O)n(C)n1`, the cytotoxicity at 10 µM was -8.16%.

With `Cc1c(CC(C#N)C(=O)Nc2cccc(O)c2)cnn1C` (stereo unspecified), the cytotoxicity at 10 µM amounted to 0.781%.

As to `Cc1nccn1CCC1CCCCN1C(=O)c1ccc2[nH]nnc2c1` (stereo unspecified), the cytotoxicity at 10 µM turned out to be 19.9%.

On to `COC(C)(CNS(=O)(=O)c1cn(C)cn1)c1ccccc1F` (stereo unspecified), for which the cytotoxicity at 10 µM is -8.39%.

Regarding `O=C(NC1CCN(c2cccc(OC(F)(F)F)c2)C1=O)C1CCC1` (stereo unspecified), the cytotoxicity at 10 µM is -3.11%.

Turning to `CNC(=O)[C@@]12CCO[C@@H]1CCN(S(=O)(=O)c1ccccc1F)C2`, the cytotoxicity at 10 µM was -71.2%.

With `Cc1cc(C(=O)N2CCNC(=O)CC2)c(C)n1CC(F)(F)F`, the cytotoxicity at 10 µM stood at 1.88%.

In the case of `CC(C)C1C(=O)NCCN1C(=O)CCCc1nc(C(C)(C)C)no1` (stereo unspecified), the cytotoxicity at 10 µM was -3.53%.

On to `Cc1cc(-c2nn(C)c(Cl)c2CN2CCOCC(O)C2)no1` (stereo unspecified), for which the cytotoxicity at 10 µM is -14.8%.

Regarding `COc1ccc2c3c1CN(S(C)(=O)=O)CC3=CC(C)(C)CO2`, the cytotoxicity at 10 µM stood at 7.77%.

As to `CCC1CN(CC(=O)NCCOC)CCO1` (stereo unspecified), the cytotoxicity at 10 µM is -12.9%.

On to `Cc1nc(O)cc(CCNC(=O)c2ccc(CN3CCCCC3)cc2)n1`, for which the cytotoxicity at 10 µM was determined as 8.61%.

With `CC(C)Cc1cc(C(=O)NCCn2nc3ccccn3c2=O)[nH]n1`, the cytotoxicity at 10 µM was -16.3%.

`CC1CN(c2ccc(CNC(=O)c3ccn(C)c(=O)c3)cn2)CCO1` (stereo unspecified): the cytotoxicity at 10 µM was 2.82%.

As for `CCOC(=O)c1cc2n(n1)CCCO2`, the cytotoxicity at 10 µM is 3.86%.

On to `CCC(C)S(=O)(=O)N(Cc1ccco1)Cc1ccccc1O` (stereo unspecified), for which the cytotoxicity at 10 µM amounted to 9.99%.

Regarding `Cc1ccc(C(N)c2cccs2)cc1` (stereo unspecified), the cytotoxicity at 10 µM is -0.367%.

For the compound `Nc1nccnc1C1CN(C(=O)c2cnc(C3CC3)nc2)CCO1` (stereo unspecified), the cytotoxicity at 10 µM was -27%.

Consider `CC(=O)N1CCC(C(=O)NC2CCc3nccn3C2)CC1` (stereo unspecified), for which the cytotoxicity at 10 µM was -13.4%.

Turning to `CN(CC1(C)COC1)C(=O)c1cc(-c2cnn(C)c2)nc2ccccc12`, the cytotoxicity at 10 µM stood at 0.89%.

As to `COc1ccc(CN2CCOC[C@H]2c2nc(-c3ccncc3)c[nH]2)cc1`, the cytotoxicity at 10 µM is -0.588%.

Consider `c1cn(CC2CC2)c(C2CCN(CCC3CCOC3)CC2)n1` (stereo unspecified), for which the cytotoxicity at 10 µM was -8.64%.

With `COCCN1CC2(CCN(Cc3ccco3)CC2)c2ccccc21`, the cytotoxicity at 10 µM worked out at 18.3%.

For the compound `O=C(c1cccnc1)N1CCC2(CC1)COC(COc1ccccn1)C2` (stereo unspecified), the cytotoxicity at 10 µM was -0.735%.

Regarding `Cn1cnnc1CN1CCC2(CCCN(C3CCCC3)C2=O)C1` (stereo unspecified), the cytotoxicity at 10 µM is -133%.

Regarding `Cc1nnc2n1CCN(CC(=O)NC(C)c1cc3ccccc3o1)C2` (stereo unspecified), the cytotoxicity at 10 µM was -9.79%.

For `Cc1cc2c(N)nc(=O)n(CC(=O)Nc3cccc(Cl)c3)c2s1`, the cytotoxicity at 10 µM was -3.14%.

For the compound `CC(C)Cc1nc(CO)n(-c2ccc3c(c2)OCCO3)n1`, the cytotoxicity at 10 µM was -1.86%.

On to `CNC(=O)c1ccc(CN(C)c2ccc(C(F)(F)F)cn2)cc1`, for which the cytotoxicity at 10 µM amounted to 6.71%.

In the case of `CSCCCN1C[C@@H]2CC[C@H]1CN(Cc1[nH]cnc1C)C2`, the cytotoxicity at 10 µM turned out to be 1.2%.

In the case of `Cc1nccn1C1CCCN(C(=O)c2ccc(N(C)C)nn2)C1` (stereo unspecified), the cytotoxicity at 10 µM is -17.7%.

`Cc1noc(CC2CCN(Cc3ccc(CCC(C)(C)O)cc3)CC2)n1`: the cytotoxicity at 10 µM is -2.18%.

On to `CC[C@H](N)Cn1nc(-c2cccs2)oc1=O`, for which the cytotoxicity at 10 µM was found to be 1.75%.

As to `O=S1(=O)NCC2(CCN(c3ncccn3)CC2)COc2ccccc21`, the cytotoxicity at 10 µM was -1.34%.

Consider `CS(=O)(=O)N1CCOCC2(CCN(Cc3ccc[nH]3)CC2)C1`, for which the cytotoxicity at 10 µM was -7.02%.

For the compound `COc1ccc(C(=O)NS(=O)(=O)c2cccc(C#N)c2)cc1`, the cytotoxicity at 10 µM was -2.97%.

Take `CCc1ncnc(N2CCCC(c3cc(C(N)=O)[nH]n3)C2)c1F` (stereo unspecified): the cytotoxicity at 10 µM is -4.68%.

On to `CCN(C(=O)Cc1ccc(NCc2ncc[nH]2)cc1)c1ccccc1`, for which the cytotoxicity at 10 µM was 6.43%.

Regarding `O=C(c1noc2c1CCCC2)N1CCCC(c2nccs2)C1` (stereo unspecified), the cytotoxicity at 10 µM was -2.66%.

In the case of `O=C(c1ccc(F)cc1)N1CCN2C[C@H](OCc3ccccn3)C[C@H]2C1`, the cytotoxicity at 10 µM was determined as 2.8%.

Consider `CCCn1ncnc1C(C)NC(=O)C1CCN(C(C)C)CC1` (stereo unspecified), for which the cytotoxicity at 10 µM was -139%.

For `O=C(NCc1ccccn1)[C@@H]1COC[C@H]2CN(C3CCOCC3)C[C@H]21`, the cytotoxicity at 10 µM came out at 2.52%.

As to `COCc1nc(C(=O)N2CCCC2c2ccc(OC)cc2)cs1` (stereo unspecified), the cytotoxicity at 10 µM was -3.81%.

Take `O=C(C1CC=CC1)N1CCc2c(COCc3ccncc3)cncc2C1`: the cytotoxicity at 10 µM was -7.79%.

With `Cn1cc(-c2ncc3c(c2C(=O)O)CCN(Cc2ccccn2)C3)cn1`, the cytotoxicity at 10 µM was -107%.

Turning to `CN1C(=O)C(C)(C)COc2cc(NS(=O)(=O)Cc3ccccc3)ccc21`, the cytotoxicity at 10 µM is -7.79%.

On to `CO[C@H]1CCN(Cc2cnn(C)c2)[C@@H]2CN(Cc3cccnc3)C[C@H]12`, for which the cytotoxicity at 10 µM is -4.17%.

`COCCCNC(=O)C(C)n1nc(-c2ccco2)cc(N)c1=O` (stereo unspecified): the cytotoxicity at 10 µM came out at 0.152%.

On to `COc1cc(F)ccc1C(C(=O)O)N(C)CCN1CCCC1` (stereo unspecified), for which the cytotoxicity at 10 µM was -13.4%.

As to `C1CCCN(c2nc(C3CC3)ns2)CC1`, the cytotoxicity at 10 µM was -12.3%.

Consider `COc1cccc(C2CCN2C(=O)c2cnccn2)c1` (stereo unspecified), for which the cytotoxicity at 10 µM was determined as 12.2%.

In the case of `O=C(NC1CCS(=O)(=O)c2ccccc21)c1sccc1C1CC1` (stereo unspecified), the cytotoxicity at 10 µM amounted to 3.63%.

Consider `CCOC(=O)c1ccc(NC(=O)c2c(O)nc3c(c2O)CCCC3)cc1`, for which the cytotoxicity at 10 µM was 8.46%.

Turning to `O=C1NCC2(CCCN(C(=O)c3ccc4c(c3)CCCO4)CC2)O1` (stereo unspecified), the cytotoxicity at 10 µM is -19.7%.

On to `c1cc(-c2noc([C@@H]3Cc4nc[nH]c4CN3)n2)ccn1`, for which the cytotoxicity at 10 µM was -0.873%.

For the compound `CCN1CCN(S(=O)(=O)N2CCCCCC2)[C@H]2CS(=O)(=O)C[C@H]21`, the cytotoxicity at 10 µM came out at 1.58%.

In the case of `N#Cc1ccccc1N1CCCN(C(=O)CCc2nccs2)CC1`, the cytotoxicity at 10 µM was -2.12%.

Regarding `CCC1CN(c2nnc(C)c(C)c2C#N)CCO1` (stereo unspecified), the cytotoxicity at 10 µM is -0.678%.

Turning to `O=C1[C@@H]2CCN(C3CCOCC3)C[C@@H]2OCCN1Cc1cccnc1`, the cytotoxicity at 10 µM was -80%.

Take `Cc1ccc(C(=O)N2CCn3cc(CN(C)Cc4ccco4)nc3C2)o1`: the cytotoxicity at 10 µM turned out to be 12.4%.

Consider `CSCC[C@@H](CO)NC(=O)c1ccc2nc(NS(C)(=O)=O)sc2c1`, for which the cytotoxicity at 10 µM is 10.7%.

Turning to `CN(C)[C@H]1CN(C(=O)c2ccc3sc4c(c3c2)CCNC4=O)C[C@@H]1O`, the cytotoxicity at 10 µM was -5.38%.

For the compound `Cc1cc2[nH]c(=O)c(=O)[nH]c2cc1S(=O)(=O)NC1CCC(C)CC1` (stereo unspecified), the cytotoxicity at 10 µM is -10.5%.

Take `Cc1noc([C@H]2CC[C@@H]3[C@@H](CCN3c3ncccn3)O2)n1`: the cytotoxicity at 10 µM worked out at 3.06%.

With `CC(C)N1CC2(CCCN(c3ccccn3)C2)CCC1=O` (stereo unspecified), the cytotoxicity at 10 µM is -0.608%.

For the origin of these results see ChEMBL document CHEMBL4513216, “Probing the Open Global Health Chemical Diversity Library for Multistage-Active Starting Points for Next-Generation Antimalarials” (ACS Infect Dis, 2020).
